Data taken from ChEMBL document CHEMBL4024769, “Synthesis and Investigation of Photophysical and Biological Properties of Novel S-Containing Bacteriopurpurinimides” (J Med Chem, 2017).
The source made the active and inactive calls. The rule behind the calls is not given here.

Assays:
[1] = Phototoxicity against mouse S37 cells implanted in F1 mouse assessed as tumor growth inhibition at 2.5 mg/kg, iv preincubated for 15 mins with subsequent 150 J/cm2 irradiation measured on day 11 post irradiation relative to control; assay type: functional; details: S37, light or radiation study, read-out: TGI
Method in brief: (§1)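 S37 sarcoma mice treated on day 7 of tumor growth with compound iv; tumors 140–160 mm3 beforehand, droperidol 0.25 mg ip as anesthetic. LED irradiation at 800 ± 21 nm, 100 mW/cm2, 150 J/cm2, given 15 or 30 min after dosing. Controls got iv 0.9% NaCl. Volume = d1×d2×d3×0.52; TGI = […]×100%.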

[2] = Phototoxicity against mouse S37 cells implanted in F1 mouse assessed as tumor growth inhibition at 2.5 mg/kg, iv preincubated for 15 mins with subsequent 150 J/cm2 irradiation measured on day 18 post irradiation relative to control; assay type: functional; details: S37, light or radiation study, read-out: TGI; method in brief: as §1
[3] = Phototoxicity against mouse S37 cells implanted in F1 mouse assessed as tumor growth inhibition at 2.5 mg/kg, iv preincubated for 15 mins with subsequent 150 J/cm2 irradiation measured on day 20 post irradiation relative to control; assay type: functional; details: S37, light or radiation study, read-out: TGI; method in brief: as §1
[4] = Phototoxicity against mouse S37 cells implanted in F1 mouse assessed as tumor growth inhibition at 5 mg/kg, iv preincubated for 15 mins with subsequent 150 J/cm2 irradiation measured on day 20 post irradiation relative to control; assay type: functional; details: S37, light or radiation study, read-out: TGI; method in brief: as §1
[5] = Drug uptake in skin tumor of F1 mouse implanted with mouse S37 cells assessed as normalized fluorescence at 2.5 mg/kg, iv measured after 30 mins post injection in presence of He-Ne laser radiation by local fluorescence spectroscopic analysis; assay type: ADME, organism-based; details: in vivo, 0.5 h
Method in brief: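 S37 sarcoma-bearing immunocompetent F1 mice (18−22 g) given PS 2.5 mg/kg iv. Animals sacrificed at 0.25, 0.5, 2, 4 and 24 h, with three animals per time point. Skin, tumor and organ samples were read ex vivo by contact local fluorescence spectroscopy under He−Ne 632.8 nm excitation. Integrated 640−900 nm emission was normalized to the backscattered laser signal to give FN.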

[6] = Drug uptake in kidney tumor of F1 mouse implanted with mouse S37 cells assessed as normalized fluorescence at 2.5 mg/kg, iv measured after 24 hrs post injection in presence of He-Ne laser radiation by local fluorescence spectroscopic analysis; assay type: ADME, organism-based; details: in vivo
Method in brief: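 Single iv dose of 2.5 mg/kg given to F1 mice bearing S37 sarcoma. Skin, muscle, liver, kidney, spleen and tumor taken from three animals each at 0.25, 0.5, 2, 4 and 24 h and read ex vivo by contact local fluorescence spectroscopy. He–Ne 632.8 nm excitation; 640–900 nm integral normalized to backscattered laser signal (FN).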

[7] = Phototoxicity against mouse S37 cells implanted in F1 mouse assessed as tumor growth inhibition at 5 mg/kg, iv preincubated for 30 mins with subsequent 150 J/cm2 irradiation measured on day 8 post irradiation relative to control; assay type: functional; details: S37, light or radiation study, read-out: TGI; method in brief: as §1
[8] = Phototoxicity against mouse S37 cells implanted in F1 mouse assessed as tumor growth inhibition at 5 mg/kg, iv preincubated for 30 mins with subsequent 150 J/cm2 irradiation measured on day 15 post irradiation relative to control; assay type: functional; details: S37, light or radiation study, read-out: TGI; method in brief: as §1
[9] = Phototoxicity against mouse S37 cells implanted in F1 mouse assessed as tumor growth inhibition at 5 mg/kg, iv preincubated for 30 mins with subsequent 150 J/cm2 irradiation measured on day 20 post irradiation relative to control; assay type: functional; details: S37, light or radiation study, read-out: TGI; method in brief: as §1
[10] = Phototoxicity against rat Sarcoma M1 cells implanted in rat assessed as tumor volume at 2.5 mg/kg, ip administered as single dose on day 11 after inoculation followed by 300 J/cm2 irradiation after 2.5 to 3 hrs measured on day 1 post photodynamic therapy (reference value: 1.22 +/- 0.18 mm3); assay type: functional
Method in brief: (§2)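 Rats with M1 sarcoma implanted subcutaneously in the left thigh were randomized on day 10, 25 per group. Single ip dose of 2.5 mg/kg on day 11; laser irradiation 2.5–3 h later at 810 nm, 0.51 W/cm2, 300 J/cm2, 10 min over a 1.5 cm field. Five rats sampled per time point for H&E histology, PCNA immunohistochemistry (1:200) and tumor volume. Untreated controls; Student's test, p < 0.05.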

[11] = (§3) Phototoxicity against rat Sarcoma M1 cells implanted in rat assessed as volume of tumor parenchyma at 2.5 mg/kg, ip administered as single dose on day 11 after inoculation followed by 300 J/cm2 irradiation after 2.5 to 3 hrs measured on day 1 post photodynamic therapy by hematoxylin and eosin staining based assay (reference value: 69 +/- 6%); assay type: functional
Method in brief: (§4)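 Rat M1 sarcoma was implanted subcutaneously in the left thigh, with randomisation on day 10. A single 2.5 mg/kg ip dose was given on day 11, then 810 nm laser (0.51 W/cm2, 300 J/cm2, 10 min) after 2.5−3 h. Tumours were sectioned on days 1, 3 and 12 after PDT (controls days 12, 14, 23), five animals per point. Parenchyma and necrotic zone volumes were estimated on hematoxylin and eosin staining.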

[12] = (§5) Phototoxicity against rat Sarcoma M1 cells implanted in rat assessed as volume of tumor necrotic zones at 2.5 mg/kg, ip administered as single dose on day 11 after inoculation followed by 300 J/cm2 irradiation after 2.5 to 3 hrs measured on day 1 post photodynamic therapy (reference value: 32 +/- 6 %); assay type: functional; method in brief: as §4
[13] = as §5, with “of PCNA-positive cells in” for “of”, “parenchyma” for “necrotic zones”, “71” for “32”, “3” for “6”; assay type: functional; method in brief: as §2
[14] = as §3, with “on day 3 post photodynamic” for “on day 1 post photodynamic”, “(reference value: 70 +/- 4%)” for “(reference value: 69 +/- 6%)”, “70 +/- 4%)” for “69 +/- 6%)”; assay type: functional; method in brief: as §4
[15] = Phototoxicity against rat Sarcoma M1 cells implanted in rat assessed as mitotic index at 2.5 mg/kg, ip administered as single dose on day 11 after inoculation followed by 300 J/cm2 irradiation after 2.5 to 3 hrs measured on day 3 post photodynamic therapy (reference value: 1.84 +/- 0.04%); assay type: functional; method in brief: as §2
[16] = Phototoxicity against rat Sarcoma M1 cells implanted in rat assessed as tumor volume at 2.5 mg/kg, ip administered as single dose on day 11 after inoculation followed by 300 J/cm2 irradiation after 2.5 to 3 hrs measured on day 12 post photodynamic therapy (reference value: 12 +/- 3 mm3); assay type: functional; method in brief: as §2
[17] = as §3, with “on day 12 post photodynamic” for “on day 1 post photodynamic”, “(reference value: 56 +/- 3%)” for “(reference value: 69 +/- 6%)”, “56 +/- 3%)” for “69 +/- 6%)”; assay type: functional; method in brief: as §4
[18] = Phototoxicity against rat Sarcoma M1 cells implanted in rat assessed as volume of tumor necrotic zones at 2.5 mg/kg, ip administered as single dose on day 11 after inoculation followed by 300 J/cm2 irradiation after 2.5 to 3 hrs measured on day 12 post photodynamic therapy (reference value: 44 +/- 3%); assay type: functional; method in brief: as §4
[19] = Phototoxicity against rat Sarcoma M1 cells implanted in rat assessed as volume of PCNA-positive cells in tumor parenchyma at 2.5 mg/kg, ip administered as single dose on day 11 after inoculation followed by 300 J/cm2 irradiation after 2.5 to 3 hrs measured on day 12 post photodynamic therapy (reference value: 72 +/- 5%); assay type: functional; method in brief: as §2
Sarcoma M1 = test: Phototoxicity against rat Sarcoma M1 cells implanted in rat assessed as deposition of fragments of proliferated tumor parenchyma at 2.5 mg/kg, ip administered as single dose on day 11 post inoculation followed by 300 J/cm2 irradiation after 2.5 to 3 hrs measured on day 2 post photodynamic therapy; assay type: functional, organism-based
[20] = Pro-oxidant activity in 1% cremophor EL or rose Bengal assessed as singlet oxygen radical generation by measuring photo-induced fading of 4-nitroso-N,N-dimethylaniline at 3.4 uM in presence of laser radiation and histidine measured every 5 to 10 mins in presence of singlet oxygen quencher NaN3 by absorption spectroscopy; assay type: functional

CCCO/N=C(\C)c1c(C)c2cc3nc(c4c5[nH]c(cc6nc(cc1[nH]2)[C@H](C)[C@H]6CC)c(C)c5C(=O)N(OCCC)C4=O)[C@@H](CCC(=O)OC)[C@@H]3C
inhibition in vivo at 2.5 mg/kg [1]: 100% | inhibition in vivo at 2.5 mg/kg [2]: 100% | inhibition in vivo at 2.5 mg/kg [3]: 100% | inhibition in vivo at 5 mg/kg [4]: 100%

CCCO/N=C(\C)c1c(C)c2cc3nc(c4c5[nH]c(cc6nc(cc1[nH]2)[C@@H](C)[C@@H]6CC)c(C)c5C(=O)N(OCCC)C4=O)[C@H](CCC(=O)NCCSSCCNC(=O)CC[C@@H]1c2nc(cc4[nH]c(cc5nc(cc6[nH]c7c2C(=O)N(OCCC)C(=O)c7c6C)[C@H](CC)[C@H]5C)c(/C(C)=N/OCCC)c4C)[C@H]1C)[C@H]3C
Flu intensity [5]: 2.2 RU | Drug uptake [6]: Active | inhibition in vivo at 5 mg/kg [7]: 100% | inhibition in vivo at 5 mg/kg [8]: 100% | inhibition in vivo at 5 mg/kg [9]: 100% | Activity [10]: 1.13 mm3 | Activity [11]: 39% | Activity [12]: 60% | Activity [13]: 26% | Activity [14]: 23% | Activity [15]: 1.84% | Activity [16]: 0.44 mm3 | Activity [17]: 30% | Activity [18]: 71% | Activity [19]: 39% | Activity (Sarcoma M1): Active | Activity [20]: inactive
